From ChEMBL document CHEMBL3407371, “Elimination of a cholecystokinin receptor agonist 'trigger' in an effort to develop positive allosteric modulators without intrinsic agonist activity” (Bioorg Med Chem Lett, 2015)
Activity calls are given as the source filed them. The rule behind the calls is not given here.

Columns and labels:
[1] = molecular target: T1, Cholecystokinin receptor type A (Homo sapiens, UniProt P32238, T117V/T118S); assay type: cell-based, CHO
[2] = molecular target: T2, Cholecystokinin receptor type A (Homo sapiens, UniProt P32238); assay type: cell-based; conditions: cho
[3] = molecular target: T2, Cholecystokinin receptor type A; assay type: cell-based; conditions: cho; remark: listed apart in the source
[4] = molecular target: T3, Gastrin/cholecystokinin type B receptor (Homo sapiens) (UniProt P32239); assay: Activity at CCK2R (unknown origin) expressed in CHO cells assessed as stimulation of intracellular calcium responses; assay type: functional, cell-based
T3 sequence (whole entry): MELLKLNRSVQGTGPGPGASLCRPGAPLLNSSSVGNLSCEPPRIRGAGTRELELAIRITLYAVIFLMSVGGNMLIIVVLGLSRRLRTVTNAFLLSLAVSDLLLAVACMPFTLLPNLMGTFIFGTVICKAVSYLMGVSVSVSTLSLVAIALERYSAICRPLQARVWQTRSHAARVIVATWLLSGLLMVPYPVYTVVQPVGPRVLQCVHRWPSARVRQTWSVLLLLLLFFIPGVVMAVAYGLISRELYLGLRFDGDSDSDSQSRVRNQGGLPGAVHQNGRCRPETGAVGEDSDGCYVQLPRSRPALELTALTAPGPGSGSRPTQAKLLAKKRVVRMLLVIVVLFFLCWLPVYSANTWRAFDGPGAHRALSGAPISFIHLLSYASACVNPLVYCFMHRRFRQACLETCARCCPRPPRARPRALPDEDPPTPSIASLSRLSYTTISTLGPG
Procedure, shortened: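 Intact CHO cell lines stably expressing CCK1R or CCK2R; intracellular calcium measured after adding compound alone. […] Peak responses and EC50 values taken from concentration-response curves. Duplicate determinations, at least three independent experiments, means ± S.E.M.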

[5] = molecular target: T4, Cholecystokinin receptor type A (Homo sapiens, UniProt P32238); assay: Activity at CCK1R (unknown origin) expressed in CHO cells assessed as stimulation of intracellular calcium responses; assay type: functional, cell-based
T4 sequence (P32238 whole entry): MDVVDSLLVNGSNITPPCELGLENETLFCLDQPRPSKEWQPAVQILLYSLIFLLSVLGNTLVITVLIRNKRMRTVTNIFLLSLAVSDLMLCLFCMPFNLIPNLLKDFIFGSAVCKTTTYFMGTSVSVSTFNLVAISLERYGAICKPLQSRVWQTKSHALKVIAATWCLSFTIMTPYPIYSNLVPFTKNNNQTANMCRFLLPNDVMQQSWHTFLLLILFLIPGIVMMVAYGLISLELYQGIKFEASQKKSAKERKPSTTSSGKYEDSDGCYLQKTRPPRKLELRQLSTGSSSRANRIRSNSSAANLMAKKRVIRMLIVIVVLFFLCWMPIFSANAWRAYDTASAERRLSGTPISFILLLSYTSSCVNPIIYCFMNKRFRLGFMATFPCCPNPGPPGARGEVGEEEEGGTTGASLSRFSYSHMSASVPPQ
Procedure, shortened: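 Intact CHO cell lines stably expressing CCK1R or CCK2R; intracellular calcium measured after adding compound alone. Peak responses and EC50 values taken from concentration-response curves. Duplicate determinations, at least three independent experiments, means ± S.E.M.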

[6] = molecular target: T5, Cholecystokinin receptor type A (Homo sapiens, UniProt P32238, L356H); assay type: cell-based, CHO
T5 sequence (P32238 whole entry L356H): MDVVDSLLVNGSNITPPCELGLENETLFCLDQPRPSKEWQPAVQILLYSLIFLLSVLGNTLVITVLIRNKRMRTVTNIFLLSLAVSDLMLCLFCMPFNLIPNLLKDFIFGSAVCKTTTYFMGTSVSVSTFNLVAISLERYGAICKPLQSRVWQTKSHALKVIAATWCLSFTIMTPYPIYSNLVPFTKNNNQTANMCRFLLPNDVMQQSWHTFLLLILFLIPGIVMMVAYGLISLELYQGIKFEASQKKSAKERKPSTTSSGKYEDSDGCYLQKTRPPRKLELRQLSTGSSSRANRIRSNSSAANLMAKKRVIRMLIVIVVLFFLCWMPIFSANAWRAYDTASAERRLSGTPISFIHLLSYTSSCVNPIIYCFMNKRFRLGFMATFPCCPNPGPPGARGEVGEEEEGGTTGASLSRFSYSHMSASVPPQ

[7] = molecular target: T1, Cholecystokinin receptor type A; assay type: cell-based, CHO; remark: listed apart in the source
[8] = molecular target: T2, Cholecystokinin receptor type A; assay type: cell-based; conditions: cho; remark: listed apart in the source
[9] = molecular target: T6, Cholecystokinin receptor type A (Homo sapiens) (UniProt P32238); conditions: CHO, 1 uM
T6 sequence (whole entry): T4 sequence (P32238 whole entry)

[10] = molecular target: T7, Gastrin/cholecystokinin type B receptor (Homo sapiens, UniProt P32239); assay type: cell-based, CHO
T7 sequence (P32239 whole entry): T3 sequence (whole entry)

[11] = molecular target: T8, Cholecystokinin receptor type A (Homo sapiens, UniProt P32238, N98T); assay type: cell-based, CHO
T8 sequence (P32238 whole entry N98T): as the sequence (P32238 whole entry L356H) above, with N98T, H356L counted along it

[12] = molecular target: T8, Cholecystokinin receptor type A; assay type: cell-based, CHO; remark: listed apart in the source
[13] = molecular target: T5, Cholecystokinin receptor type A; assay type: cell-based, CHO; remark: listed apart in the source
[14] = molecular target: T7, Gastrin/cholecystokinin type B receptor; assay type: cell-based, CHO; remark: listed apart in the source
[15] = molecular target: T4, Cholecystokinin receptor type A; assay type: functional, cell-based; conditions: cho
[16] = molecular target: T4, Cholecystokinin receptor type A; assay type: cell-based, CHO
[17] = molecular target: T7, Gastrin/cholecystokinin type B receptor; assay type: cell-based, CHO; remark: listed apart in the source
[18] = molecular target: T4, Cholecystokinin receptor type A; assay type: cell-based, CHO; remark: listed apart in the source

T1 sequence (P32238 whole entry T117V/T118S): as the sequence (P32238 whole entry L356H) above, with T117V, T118S, H356L counted along it

Compound | IC50 [1] [nM] | IC50 [2] | IC50 [3] [nM] | Activity [4] | EC50 [5] [nM] | IC50 [6] [nM] | IC50 [7] [nM] | IC50 [8] [nM] | inhibition [9] | IC50 [10] [nM] | IC50 [11] [nM] | IC50 ([12]; read-out: IC50) [nM] | IC50 [13] [nM] | IC50 [14] [nM] | EC50 [15] | IC50 [16] [nM] | IC50 [17] [nM] | IC50 [18] [nM] | IC50 ([12]; cho)
COc1ccc(N(C)C(=O)CN2C(=O)C(NC(=O)Nc3ccccc3)C(=O)N(c3ccccc3)c3ccccc32)cc1 (stereo not given) | 50.2 | Not Active | > 1000 | inactive | 90 | 153 | 334 | 151 | inactive | 48.6 | 40.3 | 875 | 233 | 20.3 |  |  |  |  | 
CC(C)N(C(=O)CN1C(=O)[C@H](NC(=O)Nc2cccc(C(=O)O)c2)C(=O)N(c2ccccc2)c2ccccc21)c1ccccc1 |  |  |  | inactive | 0.8 |  |  |  |  | 5.6 |  |  |  |  | Not Active | 128 | 2.7 | 105 | 
O=C(CN1C(=O)C(NC(=O)Nc2ccccc2)C(=O)N(c2ccccc2)c2ccccc21)Nc1ccccc1 (stereo not given) |  | Not Active |  | inactive |  |  |  |  | inactive |  |  |  |  |  |  |  |  |  | Not Active
